Calls of active or inactive are those of the source. The calls are words filed in the database; no cut-off is given here.
Tests used:
HT-29 [1] = assay: Cell cycle arrest in human HT-29 cells assessed as accumulation of cells at sub G1 phase at 100 nM after 24 hrs by propidium iodide staining-based flow cytometric analysis (reference value: 1.2 +/- 0.3%); type: functional
HT-29 [2] = assay: Cell cycle arrest in human HT-29 cells assessed as accumulation of cells at G1 phase at 100 nM after 24 hrs by propidium iodide staining-based flow cytometric analysis (reference value: 75.1 +/- 1.1%); type: functional
HT-29 [3] = assay: Antiproliferative activity against human HT-29 cells after 72 hrs by MTT assay; type: functional, cell-based; settings: HT-29, 72 h
Outline: (§1)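 MTT read-out after 72 h of continuous exposure. Viability is expressed as percentage of viable cells relative to untreated controls. IC50 comes from dose-response curves. Values are means±SD of four independent experiments (two for some entries). DMSO was below 1%, with vehicle controls at equal DMSO. Precipitation was excluded spectrometrically and microscopically.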

HT-29 [4] = assay: Cell cycle arrest in human HT-29 cells assessed as accumulation of cells at sub G1 phase at 250 nM after 24 hrs by propidium iodide staining-based flow cytometric analysis (reference value: 1.2 +/- 0.3%); type: functional
HT-29 [5] = assay: Cell cycle arrest in human HT-29 cells assessed as accumulation of cells at S phase at 100 nM after 24 hrs by propidium iodide staining-based flow cytometric analysis (reference value: 12.3 +/- 0.4%); type: functional
HT-29 [6] = assay: Cell cycle arrest in human HT-29 cells assessed as accumulation of cells at S phase at 250 nM after 24 hrs by propidium iodide staining-based flow cytometric analysis (reference value: 12.3 +/- 0.4%); type: functional
HT-29 [7] = assay: Cell cycle arrest in human HT-29 cells assessed as accumulation of cells at G1 phase at 350 nM after 24 hrs by propidium iodide staining-based flow cytometric analysis (reference value: 75.1 +/- 1.1%); type: functional
[8] = Antiproliferative activity against human A2780cis cells after 72 hrs by SRB assay; type: functional, cell-based
Outline: (§2)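 Ovarian A2780 and cisplatin-resistant A2780cis cells were exposed for 72 h and stained with SRB. IC50 comes from dose-response curves, as means±SD of three independent experiments. Final DMSO was below 1%, with matched vehicle controls.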

HT-29 [9] = assay: Cell cycle arrest in human HT-29 cells assessed as accumulation of cells at S phase at 350 nM after 24 hrs by propidium iodide staining-based flow cytometric analysis (reference value: 12.3 +/- 0.4%); type: functional
HT-29 [10] = assay: Cell cycle arrest in human HT-29 cells assessed as accumulation of cells at G1 phase at 250 nM after 24 hrs by propidium iodide staining-based flow cytometric analysis (reference value: 75.1 +/- 1.1%); type: functional
HT-29 [11] = assay: Cell cycle arrest in human HT-29 cells assessed as accumulation of cells at G2/M phase at 350 nM after 24 hrs by propidium iodide staining-based flow cytometric analysis (reference value: 11.4 +/- 1.4%); type: functional
Tubulin (Sus scrofa) = Tubulin (Sus scrofa) (UniProt P02554+P02550); assay: Inhibition of porcine brain tubulin polymerization at 10 uM after 2 hrs relative to control
Tubulin (Sus scrofa), sequence (P02550 whole entry, looked up): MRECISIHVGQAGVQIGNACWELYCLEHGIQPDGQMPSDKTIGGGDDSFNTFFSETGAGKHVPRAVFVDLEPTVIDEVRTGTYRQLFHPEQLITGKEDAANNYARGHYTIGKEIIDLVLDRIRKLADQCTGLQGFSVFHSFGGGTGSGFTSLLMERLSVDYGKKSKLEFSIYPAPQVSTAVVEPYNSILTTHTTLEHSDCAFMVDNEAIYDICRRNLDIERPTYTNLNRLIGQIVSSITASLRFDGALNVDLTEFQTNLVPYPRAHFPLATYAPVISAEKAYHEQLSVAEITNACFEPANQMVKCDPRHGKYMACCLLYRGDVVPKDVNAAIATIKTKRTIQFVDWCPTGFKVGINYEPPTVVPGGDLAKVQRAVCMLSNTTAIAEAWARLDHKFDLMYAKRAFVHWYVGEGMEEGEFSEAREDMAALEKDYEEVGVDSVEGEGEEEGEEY
Tubulin (Sus scrofa), sequence (P02554 whole entry, looked up): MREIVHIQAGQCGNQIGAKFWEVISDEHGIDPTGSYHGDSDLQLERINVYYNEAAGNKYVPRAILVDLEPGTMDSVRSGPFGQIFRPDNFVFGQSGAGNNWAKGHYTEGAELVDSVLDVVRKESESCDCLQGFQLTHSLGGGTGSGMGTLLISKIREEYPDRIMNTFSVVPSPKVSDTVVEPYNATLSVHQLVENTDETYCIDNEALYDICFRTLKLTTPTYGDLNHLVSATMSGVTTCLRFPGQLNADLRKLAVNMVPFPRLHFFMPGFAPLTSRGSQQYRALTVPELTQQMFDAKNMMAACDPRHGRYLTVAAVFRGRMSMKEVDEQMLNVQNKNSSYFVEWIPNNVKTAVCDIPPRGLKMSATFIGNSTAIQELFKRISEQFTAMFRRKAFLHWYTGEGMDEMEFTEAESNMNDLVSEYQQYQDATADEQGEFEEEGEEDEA
Outline: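 In a brief single-concentration run, purified tubulin polymerization was measured at 10 µM and expressed as percent of vehicle-treated controls.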

HT-29 [12] = assay: Cell cycle arrest in human HT-29 cells assessed as accumulation of cells at G2/M phase at 250 nM after 24 hrs by propidium iodide staining-based flow cytometric analysis (reference value: 11.4 +/- 1.4%); type: functional
HT-29 [13] = assay: Cell cycle arrest in human HT-29 cells assessed as accumulation of cells at sub G1 phase at 350 nM after 24 hrs by propidium iodide staining-based flow cytometric analysis (reference value: 1.2 +/- 0.3%); type: functional
A2780 = assay: Antiproliferative activity against human A2780 cells after 72 hrs by SRB assay; type: functional, cell-based; settings: A2780, 72 h; outline: as §2
518A2 [14] = assay: Antiproliferative activity against human 518A2 cells after 72 hrs by MTT assay; type: functional, cell-based; settings: for IC50: 518A2, 72 h; outline: as §1
HT-29 [15] = assay: Cell cycle arrest in human HT-29 cells assessed as accumulation of cells at G2/M phase at 100 nM after 24 hrs by propidium iodide staining-based flow cytometric analysis (reference value: 11.4 +/- 1.4%); type: functional
EA.hy 926 [16] = assay: Cytotoxicity against human EAhy926 cells at 100 nM after 24 hrs by MTT assay relative to control; type: cell-based; settings: ea.hy 926, 24 h, 0.1 µM
Chorioallantoic membrane [17] = assay: Antiangiogenic activity in Leghorn chicken embryo chorioallantoic membrane assessed as induction of hemorrhages at 5 nmol after 6 hrs by light microscopic analysis; type: functional, tissue-based; settings: Gallus gallus
Outline: (§3)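 Fertilized chicken eggs, CAM assay. Compound was applied topically into a small silicon foil ring placed on the CAM. The membrane and its extraembryonal blood vessels were monitored over 24 h, with observations at 6 h and 24 h post application.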

EA.hy 926 [18] = assay: Antiangiogenic activity against human EAhy926 cells assessed as inhibition of tube formation on matrigel at 100 nM after 24 hrs by light microscopic analysis; type: functional, cell-based
Outline: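 Ea.Hy926 endothelial hybrid cells were seeded on matrigel with compound and examined for tubular/cord-like network formation versus untreated controls. Viability under the same conditions was checked in parallel by MTT to exclude cytotoxic effects.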

HT-29 [19] = assay: Cell cycle arrest in human HT-29 cells assessed as accumulation of cells at G2/M phase after 24 hrs by propidium iodide staining-based flow cytometric analysis; type: functional
DLD-1 = assay: Antiproliferative activity against human DLD1 cells after 72 hrs by MTT assay; type: functional, cell-based; settings: DLD-1, 72 h; outline: as §1
518A2 [20] = assay: Effect on F-actin in human 518A2 cells assessed as thick stress fibers formation at 100 nM after 3 hrs by DAPI staining-based fluorescence microscopic analysis; type: cell-based
Outline: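 518A2 melanoma cells were treated with 100 nM for 3 h. Filamentous actin was fluorescence-labelled, nuclei were counterstained with DAPI, and the cells were imaged by fluorescence microscopy. Images come from two independent experiments.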

Chorioallantoic membrane [21] = assay: Antiangiogenic activity in Leghorn chicken embryo chorioallantoic membrane assessed as reduction in size of main blood vessels at 5 nmol after 6 hrs by light microscopic analysis; type: functional, tissue-based; settings: Gallus gallus; outline: as §3
Tubulin = Tubulin (Sus scrofa, UniProt P02554+P02550); assay: Inhibition of porcine brain tubulin polymerization after 2 hrs
518A2 [22] = assay: Induction of apoptosis in human 518A2 cells at 100 nM after 24 hrs by TUNEL assay relative to control; type: functional
518A2 [23] = assay: Induction of apoptosis in human 518A2 cells assessed as accumulation at subG1 phase; type: functional, cell-based
[24] = Toxicity in human A2780 cells xenografted nude mouse at 30 mg/kg administered on every other day and measured after 24 hrs; type: organism-based; settings: in vivo
HCT-116 = assay: Antiproliferative activity against human HCT116 cells after 72 hrs by MTT assay; type: functional, cell-based; settings: HCT-116, 72 h; outline: as §1
EA.hy 926 [25] = assay: Antiproliferative activity against human EAhy926 cells after 72 hrs by MTT assay; type: functional, cell-based; settings: EA.hy 926, 72 h; outline: as §1
518A2 [26] = assay: Antimigratory activity against human 518A2 cells at 50 nM after 48 hrs by wound healing assay; type: functional, cell-based
Tubulin (Homo sapiens) = Tubulin (Homo sapiens) (UniProt P68371+Q9H4B7+P0DPH7+P68366+Q13509+Q71U36+P04350+Q3ZCM7+P07437+P68363+Q9BQE3+Q6PEY2+Q13885+Q9BVA1+Q9BUF5); assay: Induction of microtubule disruption in human 518A2 cells at 100 nM after 3 hrs by DAPI staining-based fluorescence microscopic analysis; type: cell-based
Outline: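 Microtubule organization in 518A2 melanoma cells was checked by tubulin immunofluorescence staining after 3 h exposure to 100 nM, with DAPI as the nuclear counterstain. Images come from two independent experiments.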

Chorioallantoic membrane [27] = assay: Antiangiogenic activity in Leghorn chicken embryo chorioallantoic membrane assessed as induction of contraction at 5 nmol after 6 to 24 hrs by light microscopic analysis; type: functional, tissue-based; settings: Gallus gallus; outline: as §3
518A2 [28] = assay: Induction of cell cycle arrest in human 518A2 cells; type: functional, cell-based
PANC-1 = assay: Antiproliferative activity against human PANC1 cells after 72 hrs by MTT assay; type: functional, cell-based; settings: PANC-1, 72 h; outline: as §1
Chorioallantoic membrane [29] = assay: Antiangiogenic activity in Leghorn chicken embryo chorioallantoic membrane assessed as induction of irritation at 5 nmol after 6 to 24 hrs by light microscopic analysis; type: functional, tissue-based; settings: Gallus gallus; outline: as §3
[30] = Antiproliferative activity against human MCF7/Topo cells after 72 hrs by MTT assay; type: functional, cell-based; outline: as §1
[31] = Antiproliferative activity against human KB-V1/Vbl cells after 72 hrs by MTT assay; type: functional, cell-based; outline: as §1
Chorioallantoic membrane [32] = assay: Antiangiogenic activity in Leghorn chicken embryo chorioallantoic membrane assessed as effect on blood vessel length at 5 nmol after 6 hrs by light microscopic analysis; type: functional, tissue-based; settings: Gallus gallus; outline: as §3
Chorioallantoic membrane [33] = assay: Antiangiogenic activity in Leghorn chicken embryo chorioallantoic membrane assessed as reduction in blood vessel area at 5 nmol after 6 hrs by light microscopic analysis relative to control; type: functional, tissue-based; set-up: scale not given: the % may be the effect or the level left; settings: Gallus gallus
Outline: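 The CAM assay was run with topical application into a silicon foil ring atop the CAM of fertilized chicken eggs. Area covered by blood vessels was quantified by fractal analysis relative to control.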

[34] = Solubility in tween80/ethanol (1:1) solution; type: physicochemical

IC50 (HT-29 [3]) | IC50 (A2780) | IC50 (DLD-1) | IC50 (HCT-116) | Compound | Activity (HT-29 [1]) | Activity (HT-29 [2]) | Activity (HT-29 [4]) | Activity (HT-29 [5]) | Activity (HT-29 [6]) | Activity (HT-29 [7]) | IC50 [8] | Activity (HT-29 [9]) | Activity (HT-29 [10]) | Activity (HT-29 [11]) | Activity (HT-29 [12]) | Activity (HT-29 [13]) | Activity (518A2 [14]) | IC50 (518A2 [14]) | Activity (HT-29 [15]) | IC50 (EA.hy 926 [25]) | other results
172 nM | 48.5 nM | – | – | N#CC1=C(N)Oc2c(ccc3ccccc23)C1c1ccc(Cl)c(F)c1 (stereo not given) | 9.3% | 56% | 25% | 14.7% | 9.4% | 21% | 57.3 nM | 14.9% | 15.4% | 34% | 50.4% | 27% | Dose-dependent effect | 425 nM | 20.5% | – | inhibition (Tubulin (Sus scrofa)): 44.1%
52.1 nM | 12.1 nM | 39.5 nM | 19.1 nM | COc1c(Br)cc(C2C(C#N)=C(N)Oc3c2ccc2ccccc32)cc1Br (stereo not given) | 2.7% | 51.8% | 4.4% | 19.4% | 13.9% | 19.9% | 15.8 nM | 10.6% | 26.8% | 64.3% | 55% | 5.3% | Dose-dependent effect | 24.4 nM | 26.1% | 15.9 nM | Activity (EA.hy 926 [16]): > 68%; Activity (Chorioallantoic membrane [17]): inactive; Activity (EA.hy 926 [18]): Active; Activity (HT-29 [19]): Dose-dependent effect; Activity (518A2 [20]): Active; Activity (Chorioallantoic membrane [21]): Active; I50 (Tubulin): 13 µM; Activity (518A2 [22]): 46.5%; Activity (518A2 [23]): Active; Activity [24]: Toxic; Activity (518A2 [26]): Active; Activity (Tubulin (Homo sapiens)): Active; Activity (Chorioallantoic membrane [27]): Active; Activity (518A2 [28]): inactive; IC50 (PANC-1): 14.7 nM; Activity (Chorioallantoic membrane [29]): Active; IC50 [30]: 24.8 nM; IC50 [31]: 33.4 nM; Activity (Chorioallantoic membrane [32]): Active; Activity (Chorioallantoic membrane [33]): 45%
103 nM | 16.7 nM | 59 nM | 69.2 nM | COc1c(Cl)cc(C2C(C#N)=C(N)Oc3c2ccc2ccccc32)cc1Cl (stereo not given) | – | – | – | – | – | – | 19.2 nM | – | – | – | – | – | Dose-dependent effect | 44.6 nM | – | 32.6 nM | solubility [34]: Insoluble; IC50 (PANC-1): 27.9 nM; IC50 [30]: 29.9 nM; IC50 [31]: 30.2 nM

Source: ChEMBL document CHEMBL4330063, “New naphthopyran analogues of LY290181 as potential tumor vascular-disrupting agents” (Eur J Med Chem, 2019)
